# According to ChEMBL document CHEMBL1817554, “Design of HIV-1 protease inhibitors with C3-substituted hexahydrocyclopentafuranyl urethanes as P2-ligands: synthesis, biological evaluation, and protein-ligand X-ray crystal structure” (J Med Chem, 2011):
# pIC50, pKi: −log10 of the molar value.
# Tests used:
# Protease = Protease (Human immunodeficiency virus 1, UniProt Q9YQ12); assay: Inhibition of Human immunodeficiency virus 1 protease assessed as release of fluorescent N-terminal tripeptide using fluorogenic substrate by continuous fluorometric assay
# [1] = test system: Human immunodeficiency virus 1; assay: Antiviral activity against Human immunodeficiency virus 1 LAI infected in human MT2 cells by MTT assay
# [2] = test system: Human immunodeficiency virus 1; assay: Antiviral activity against wild type Human immunodeficiency virus 1 ERS104pre infected in PHA-stimulated human PBMC assessed as inhibition of p24 Gag protein production; type: functional, organism-based
# How it was run: (§1)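 PHA-stimulated PBMCs served as target cells, and inhibition of p24 Gag protein production was the end point. Fold change was taken against the wild-type HIV-1ERS104pre IC50. Each assay was run in duplicate or triplicate. Values are means (±1 standard deviation) from three independent experiments.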
# [3] = test system: Human immunodeficiency virus 1; assay: Antiviral activity against multidrug-resistant Human immunodeficiency virus 1 subtype B harboring protease L10I, L33I, M36I, M46I, F53L, K55R, I62 V, L63P, A71 V, G73S, V82A, L90M, I93L mutation infected in PHA-stimulated human PBMC assessed as inhibition of p24 Gag protein production; type: functional, organism-based; how it was run: as §1
# [4] = test system: Human immunodeficiency virus 1; assay: Antiviral activity against multidrug-resistant Human immunodeficiency virus 1 MDR/C harboring protease L10I, I15 V, K20R, L24I, M36I, M46L, I54V, I62 V, L63P, K70Q, V82A, L89 M mutation infected in PHA-stimulated human PBMC assessed as inhibition of p24 Gag protein production; type: functional, organism-based; how it was run: as §1
# [5] = test system: Human immunodeficiency virus 1; assay: Antiviral activity against multidrug-resistant Human immunodeficiency virus 1 MDR/G harboring protease L10I, V11I, T12E, I15 V, L19I, R41K, M46L, L63P, A71T, V82A, L90 M mutation infected in PHA-stimulated human PBMC assessed as inhibition of p24 Gag protein production; type: functional, organism-based; how it was run: as §1
# [6] = test system: Human immunodeficiency virus 1; assay: Antiviral activity against multidrug-resistant Human immunodeficiency virus 1 MDR/TM harboring protease L10I, K14R, R41K, M46L, I54V, L63P, A71V, V82A, L90M, I93L mutation infected in PHA-stimulated human PBMC assessed as inhibition of p24 Gag protein production; type: functional, organism-based; how it was run: as §1
# [7] = test system: Human immunodeficiency virus 1; assay: Ratio of IC50 for Human immunodeficiency virus 1 MDR/B to IC50 for wild-type Human immunodeficiency virus 1 ERS104pre; type: functional
# [8] = test system: Human immunodeficiency virus 1; assay: Ratio of IC50 for Human immunodeficiency virus 1 MDR/C to IC50 for wild-type Human immunodeficiency virus 1 ERS104pre; type: functional
# [9] = test system: Human immunodeficiency virus 1; assay: Ratio of IC50 for Human immunodeficiency virus 1 MDR/G to IC50 for wild-type Human immunodeficiency virus 1 ERS104pre; type: functional
# How it was run: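 Antiviral IC50s measured against each multidrug-resistant clinical isolate and wild-type HIV-1ERS104pre in PHA-stimulated PBMCs as target cells, with inhibition of p24 Gag production as the end point. The fold change is the isolate IC50 divided by the wild-type IC50. Assays were run in duplicate or triplicate; values are means (±1 SD) of three independent experiments.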
# [10] = test system: Human immunodeficiency virus 1; assay: Ratio of IC50 for Human immunodeficiency virus 1 MDR/TM to IC50 for wild-type Human immunodeficiency virus 1 ERS104pre; type: functional
# Protease, sequence (Q9YQ12 whole entry): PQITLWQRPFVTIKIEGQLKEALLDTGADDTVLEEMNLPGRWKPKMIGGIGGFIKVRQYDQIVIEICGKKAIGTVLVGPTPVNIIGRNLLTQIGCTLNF
Structure (SMILES),pKi (Protease),pIC50 [1],further results
COc1ccc(S(=O)(=O)N(CC(C)C)C[C@@H](O)[C@H](Cc2ccccc2)NC(=O)O[C@@H]2C[C@@H]3[C@@H](OC)CO[C@@H]3C2)cc1,11.22,8.47,–
COc1ccc(S(=O)(=O)N(CC(C)C)C[C@@H](O)[C@H](Cc2ccccc2)NC(=O)O[C@@H]2C[C@@H]3[C@H](N(C)C)CO[C@@H]3C2)cc1,7.90,–,–
CC(C)CN(C[C@@H](O)[C@H](Cc1ccccc1)NC(=O)O[C@@H]1C[C@@H]2[C@@H](O)CO[C@@H]2C1)S(=O)(=O)c1ccc(N)cc1,11.22,7.44,–
COc1ccc(S(=O)(=O)N(CC(C)C)C[C@@H](O)[C@H](Cc2ccccc2)NC(=O)O[C@@H]2C[C@@H]3[C@@H](O)CO[C@@H]3C2)cc1,–,8.54,pIC50 [2]: 8.54; pIC50 [3]: 7.54; pIC50 [4]: 7.66; pIC50 [5]: 8.35; pIC50 [6]: 8.51
COc1ccc(S(=O)(=O)N(CC(C)C)C[C@@H](O)[C@H](Cc2ccccc2)NC(=O)O[C@@H]2C[C@@H]3[C@@H](C)CO[C@@H]3C2)cc1,10.77,–,–
COc1ccc(S(=O)(=O)N(CC(C)C)C[C@@H](O)[C@H](Cc2ccccc2)NC(=O)O[C@@H]2C[C@@H]3[C@H](C)CO[C@@H]3C2)cc1,9.80,7.60,–
CC(C)CN(C[C@@H](O)[C@H](Cc1ccccc1)NC(=O)O[C@H]1CCOC1)S(=O)(=O)c1ccc(N)cc1,–,–,pIC50 [3]: 6.03; pIC50 [4]: 6.59; pIC50 [5]: 6.42; pIC50 [6]: 6.72; Ratio IC50 [7]: 31; Ratio IC50 [8]: 9; Ratio IC50 [9]: 12; Ratio IC50 [10]: 6
COc1ccc(S(=O)(=O)N(CC(C)C)C[C@@H](O)[C@H](Cc2ccccc2)NC(=O)O[C@@H]2C[C@@H]3[C@H](OC)CO[C@@H]3C2)cc1,9.41,7.43,–
COc1ccc(S(=O)(=O)N(CC(C)C)C[C@@H](O)[C@H](Cc2ccccc2)NC(=O)O[C@@H]2C[C@@H]3[C@H](O)CO[C@@H]3C2)cc1,10.11,8.15,pIC50 [2]: 7.70; pIC50 [3]: < 6.00; pIC50 [4]: < 6.00; pIC50 [5]: 6.57; pIC50 [6]: 7.39
COc1ccc(S(=O)(=O)N(CC(C)C)C[C@@H](O)[C@H](Cc2ccccc2)NC(=O)O[C@@H]2C[C@@H]3C(=O)CO[C@@H]3C2)cc1,9.02,7.85,–
CC(C)CN(C[C@@H](O)[C@H](Cc1ccccc1)NC(=O)O[C@@H]1C[C@@H]2[C@H](O)CO[C@@H]2C1)S(=O)(=O)c1ccc(CO)cc1,10.22,7.72,–
CC(C)CN(C[C@@H](O)[C@H](Cc1ccccc1)NC(=O)O[C@@H]1C[C@@H]2[C@H](O)CO[C@@H]2C1)S(=O)(=O)c1ccc(N)cc1,10.10,7.60,–
